Laboratory results as given in article PMC3941648 (Protein and peptide letters, 2014).
Entries after “also recorded” stand apart in the source; their conditions may differ. *: point of attachment. FITC = O=C1OC2(c3ccc(O)cc3Oc3cc(O)ccc32)c2ccc(NC(=S)*)cc21; Biotin = O=C1N[C@H]2[C@H](CS[C@H]2CCCCC(=O)*)N1; Ahx = NCCCCCC(=O)O

Key:
Format in all cases: cell-based, Chinese hamster
wild-type CHO K1 cells = assay: Cellular uptake of FITC-labeled peptides, flow cytometry and confocal microscopy; settings: as stated in the abstract; cell type not stated
Summary of the method: (§1)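 CHO K1 wild-type and GAG-deficient mutants were grown in DMEM/F12 with 10% FBS at 37 °C. At ~75% confluence (48 h after seeding), cells were exposed to 20 μM FITC-labelled peptide for 2 h at 37 °C, then trypsinised, washed and analysed by flow cytometry. Dead cells (7-AAD-positive) were gated out, ≥5,000 events were collected and uptake was expressed relative to wild-type. Confocal imaging used a ~0.40 micron mid Z-section. Triplicates, mean ± S.D., t test.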

[1] = system: pgs C-605 cells (sulfate transporter-defective CHO K1 mutant); assay: Cellular uptake of FITC-labeled peptides, flow cytometry; settings: 20 μM FITC-labeled peptide, 2 h, 37°C
Summary of the method: (§2)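 Mutant and wild-type CHO K1 cells were seeded 48 h before use and treated at ~75% confluence with 20 μM FITC-labelled peptide in DMEM/F12 for 2 h at 37 °C. Cells were washed, trypsinised for 5 min and resuspended at 2×10⁶ cells/ml. 7-AAD (0.5 ng/μl final) excluded dead cells. Fluorescence was read with 488-nm excitation on ≥5,000 live events and compared with wild-type. Triplicates, mean ± S.D.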

[2] = system: pgs D-677 cells (heparan sulfate-defective CHO K1 mutant); assay: Cellular uptake of FITC-labeled peptides, flow cytometry and confocal microscopy; settings: deduced from uptake in pgs D-677 versus wt CHO K1; 20 μM, 2 h, 37°C
Summary of the method: as §1

[3] = system: pgs F-17 cells (2-O-sulfation-defective CHO K1 mutant); assay: Cellular uptake of FITC-labeled peptides, flow cytometry; settings: 20 μM FITC-labeled peptide, 2 h, 37°C
Summary of the method: as §2

pgs A-745 cells = assay: Cellular uptake of peptide-horseradish peroxidase; settings: pgs A-745 cells lacking surface GAGs; 240 ng/ml complex, 30 min, 37°C; TMB substrate, 405 nm; n=3

{FITC-Ahx}-KKGFYKKK-NH2 [KK-8]
Uptake activity retained within KW-22 (abstract) (wild-type CHO K1 cells): no uptake activity

{FITC-Ahx}-KKGFYKKKQCRPSKGRKRGFCW-NH2 (cysteine pairing not given here) [KW-22]
Cellular fluorescence (uptake) compared with wt CHO K1 [1]: comparable with that of the wt cells
Contribution of heparan sulfate to total uptake [2]: ~ 38%
Cellular uptake compared with wt CHO K1 [3]: comparable to that in wt cells; also recorded: barely affected

{Biotin-Ahx}-KKGFYKKKQCRPSKGRKRGFCWAVDKYG-NH2 (cysteine pairing not given here) [KG-28]
Uptake of complex into cells (peroxidase activity of cell extracts) (pgs A-745 cells): abolished
